Several values for one entry are separate records, joined by “and”; a condition that tells them apart may be missing. Equal values may be shown once. Read-outs that look alike come from different tables or passages of the source. Marks after values point to notes of the source that are not given here.
Columns and labels:
Assay type in all cases: binding
WT MelBSt = WT MelBSt (Salmonella typhimurium, UniProt P30878); assay: Thermal denaturation by CD spectroscopy; details: for 10% unfolding / 50% unfolding (Tm) / 90% unfolding: WT MelBSt 10 µM, component at 50 mM in CD buffer, ellipticity at 210 nm; for denaturation completed faster than in the absence of salt / ΔTm: WT MelBSt; for denaturation completed faster than in the absence of salt: above 60°C, nonspecific salt effect; for ΔTm: difference in Tm compared with apo
In short: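 Samples sat in a 1-mm cuvette. Ellipticity at 210 nm was recorded from 25–80°C at 1°C intervals, ramping 1°C/min, and expressed as percent unfolded. Tm is the half-maximal ellipticity decrease by curve fitting. Data are SEM; unpaired t test, P<0.05.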

D55C MelBSt mutant = D55C MelBSt mutant (Salmonella typhimurium, UniProt P30878, D55C); assay: Thermal denaturation by CD spectroscopy; details: D55C MelBSt 10 µM, component at 50 mM in CD buffer, ellipticity at 210 nm
MelBSt = MelBSt (Salmonella typhimurium, UniProt P30878); details: for ΔΔH: from 15°C to 30°C
[1] = MelBSt with 100 mM NaCl (MelBSt/Na^+ binary complex), 15°C
[2] = MelBSt with 100 mM NaCl (MelBSt/Na^+ binary complex), 20°C
[3] = MelBSt with 100 mM NaCl (MelBSt/Na^+ binary complex), 25°C
[4] = MelBSt with 100 mM NaCl (MelBSt/Na^+ binary complex), 30°C
[5] = MelBSt with 100 mM NaCl (MelBSt/Na^+ binary complex), 35°C
[6] = apo MelBSt, range over 15°C, 20°C, 25°C and 30°C
[7] = binding to MelBSt/Na^+ binary complex
[8] = MelBSt with 50 mM melibiose (MelBSt/Mel binary complex), 15°C
[9] = MelBSt with 50 mM melibiose (MelBSt/Mel binary complex), 20°C
[10] = MelBSt with 50 mM melibiose (MelBSt/Mel binary complex), 25°C
[11] = MelBSt with 50 mM melibiose (MelBSt/Mel binary complex), 30°C
[12] = binding to MelBSt/Mel binary complex

## [K+] [K^+]
WT MelBSt
  10% unfolding: 46.06 ± 0.02 °C
  50% unfolding (Tm): 53.34 ± 0.04 °C
  90% unfolding: 59.94 ± 0.69 °C
  denaturation completed faster than in the absence of salt: 4–5 °C
  ΔTm: 0.05 ^d (>0.05 ^e) °C
D55C MelBSt mutant
  10% unfolding: 46.51 ± 0.71 °C
  50% unfolding (Tm): 56.15 ± 0.16 °C
  90% unfolding: 65.07 ± 0.06 °C

## OC[C@H]1O[C@H](OCC2O[C@@H](O)[C@H](O)[C@@H](O)[C@@H]2O)[C@H](O)[C@@H](O)[C@H]1O (stereo partly shown) [Mel, melibiose]
WT MelBSt
  10% unfolding: 45.95 ± 0.47 °C
  50% unfolding (Tm): 54.07 ± 0.07 °C
  90% unfolding: 64.24 ± 0.42 °C
  ΔTm: 0.78 (<0.05) °C
D55C MelBSt mutant
  50% unfolding (Tm): >80 °C
MelBSt; [1]
  Entropy change (−TΔS): -2.3 ± 0.16 kcal/mol
  Free energy change (ΔG): -3.927 ± 0.0072 kcal/mol
  Kd: 1050 ± 10 µM
  ΔH: -1.54 ± 0.103 kcal/mol
MelBSt; [2]
  Entropy change (−TΔS): -1.76 ± 0.237 kcal/mol
  Free energy change (ΔG): -4.085 ± 0.0956 kcal/mol
  Kd: 950 ± 130 µM
  ΔH: -2.32 ± 0.141 kcal/mol
MelBSt; [3]
  Entropy change (−TΔS): -1.14 ± 0.0621 kcal/mol
  Free energy change (ΔG): -3.994 ± 0.0072 kcal/mol
  Kd: 1180 ± 10 µM
  ΔH: -2.861 ± 0.055 kcal/mol
MelBSt; [4]
  Entropy change (−TΔS): -0.712 ± 0.0741 kcal/mol
  Free energy change (ΔG): -3.956 ± 0.017 kcal/mol
  Kd: 1410 ± 40 µM
  ΔH: -3.243 ± 0.0574 kcal/mol
MelBSt; [5]
  Entropy change (−TΔS): -0.261 ± 0.055 kcal/mol
  Free energy change (ΔG): -3.879 ± 0.0478 kcal/mol
  Kd: 1780 ± 140 µM
  ΔH: -3.623 ± 0.105 kcal/mol
MelBSt; apo MelBSt (main buffer), 15°C
  Entropy change (−TΔS): 3.499 ± 1.03 kcal/mol
  Free energy change (ΔG): -2.694 ± 0.0645 kcal/mol
  Kd: 9150 ± 1060 µM
  ΔH: -6.193 ± 1.09 kcal/mol
MelBSt; apo MelBSt (main buffer), 15°C, listed as melibiose
  ΔH: -6.193 kcal/mol
MelBSt; apo MelBSt (main buffer), 20°C
  Entropy change (−TΔS): 2.849 ± 1.19 kcal/mol
  Free energy change (ΔG): -2.71 ± 0.0621 kcal/mol
  Kd: 9590 ± 1010 µM
  ΔH: -5.559 ± 1.25 kcal/mol
MelBSt; apo MelBSt (main buffer), 25°C
  Entropy change (−TΔS): 2 ± 1.6 kcal/mol
  Free energy change (ΔG): -2.698 ± 0.139 kcal/mol
  Kd: 10800 ± 2490 µM
  ΔH: -4.694 ± 1.47 kcal/mol
MelBSt; apo MelBSt (main buffer), 30°C
  Entropy change (−TΔS): 1.34 ± 1.35 kcal/mol
  Free energy change (ΔG): -2.584 ± 0.0526 kcal/mol
  Kd: 13800 ± 1180 µM
  ΔH: -3.92 ± 1.3 kcal/mol
MelBSt; apo MelBSt (main buffer), 30°C, listed as melibiose
  ΔH: -3.92 kcal/mol
MelBSt; apo MelBSt
  ΔΔH: ~2.39 kcal/mol
MelBSt; [6]
  Kd: 9000 to 13000 µM
  binding free energy ΔG: -2.694 to -2.584 kcal/mol
MelBSt; [7]
  −ΔSConf: 59.86 J/mol·K
  −ΔSMix: 33.00 J/mol·K
  −ΔSSolv: −108.78 J/mol·K
  −ΔSSum at °25 C: −15.92 J/mol·K
MelBSt; binding to apo MelBSt
  −ΔSConf: −169.20 J/mol·K
  −ΔSMix: 33.00 J/mol·K
  −ΔSSolv: 164.61 J/mol·K
  −ΔSSum at °25 C: 28.41 J/mol·K
MelBSt; binding to apo MelBSt, slope of ΔH versus temperature 15-30°C
  ΔCp: 643.01 ± 26.92 J/mol·K

## [Na+] [Na^+]
WT MelBSt
  10% unfolding: 49.07 ± 0.28 °C
  50% unfolding (Tm): 54.83 ± 0.03 °C
  90% unfolding: 60.06 ± 0.29 °C
  denaturation completed faster than in the absence of salt: 4–5 °C
  ΔTm: 1.54 (<0.05) °C
D55C MelBSt mutant
  10% unfolding: 46.35 ± 0.25 °C
  50% unfolding (Tm): 56.75 ± 0.25 °C
  90% unfolding: 66.51 ± 0.31 °C
MelBSt; [8]
  Entropy change (−TΔS): -3.009 ± 0.0621 kcal/mol
  Free energy change (ΔG): -5.566 ± 0.0478 kcal/mol
  Kd: 60 ± 10 µM
  ΔH: -2.557 ± 0.014 kcal/mol
MelBSt; [9]
  Entropy change (−TΔS): -1.94 ± 0.0072 kcal/mol
  Free energy change (ΔG): -5.554 ± 0.0406 kcal/mol
  Kd: 70 ± 10 µM
  ΔH: -3.619 ± 0.0359 kcal/mol
MelBSt; [10]
  Entropy change (−TΔS): -0.913 ± 0.0072 kcal/mol
  Free energy change (ΔG): -5.39 ± 0.196 kcal/mol
  Kd: 120 ± 40 µM
  ΔH: -4.479 ± 0.191 kcal/mol
MelBSt; [11]
  Free energy change (ΔG): -5.485 ± 0.177 kcal/mol
  Kd: 120 ± 30 µM
  ΔH: -5.299 ± 0.124 kcal/mol
MelBSt; apo MelBSt
  difference in apo MelBSt binding affinities between Na^+ and melibiose: at least 20 fold
  ΔΔH: ~4.78 kcal/mol
MelBSt; apo MelBSt (main buffer), 15°C
  Entropy change (−TΔS): 4.197 ± 0.311 kcal/mol
  Free energy change (ΔG): -4.345 ± 0.0932 kcal/mol
  Kd: 510 ± 80 µM
  ΔH: -8.544 kcal/mol and -8.544 ± 0.215 kcal/mol
MelBSt; apo MelBSt (main buffer), 20°C
  Entropy change (−TΔS): 2.404 ± 0.0048 kcal/mol
  Free energy change (ΔG): -4.333 ± 0.117 kcal/mol
  Kd: 600 ± 100 µM
  ΔH: -6.74 ± 0.103 kcal/mol
MelBSt; apo MelBSt (main buffer), 25°C
  Entropy change (−TΔS): 0.872 ± 0.0741 kcal/mol
  Free energy change (ΔG): -4.412 ± 0.1 kcal/mol
  Kd: 590 ± 120 µM
  ΔH: -5.284 ± 0.191 kcal/mol
MelBSt; apo MelBSt (main buffer), 30°C
  Entropy change (−TΔS): -0.473 ± 0.387 kcal/mol
  Free energy change (ΔG): -4.302 ± 0.0526 kcal/mol
  Kd: 790 ± 70 µM
  ΔH: -3.829 kcal/mol and -3.829 ± 0.335 kcal/mol
MelBSt; [12]
  −ΔSConf: 148.74 J/mol·K
  −ΔSMix: 33.00 J/mol·K
  −ΔSSolv: −194.56 J/mol·K
  −ΔSSum at °25 C: −12.82 J/mol·K
MelBSt; binding to apo MelBSt
  −ΔSConf: −354.89 J/mol·K
  −ΔSMix: 33.00 J/mol·K
  −ΔSSolv: 334.13 J/mol·K
  −ΔSSum at °25 C: 12.24 J/mol·K

Reference: PMC8200842 (The Journal of General Physiology, 2021)
